Among the data in ChEMBL document CHEMBL1806387, “Discovery of 1,2,4-thiadiazolidine-3,5-dione analogs that exhibit unusual and selective rapid cell death kinetics against acute myelogenous leukemia cells in culture” (Bioorg Med Chem Lett, 2011) are CC50 and Activity values, retold here.

The structures appear in SMILES notation. Activity calls are given as the source filed them. The rule behind the calls is not given here.

For series [1], the system named is MV4-11. Put plainly: Cytotoxicity against human MV411 cells after 24 hrs by Annexin V-Fluorescein isothiocyanate and 7-aminoactinomycin D staining. The note with it: MV4-11, 24 h, read-out: LD50 (the source's name). The class given is functional. In outline: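 MV4-11 human AML cells (ATCC) seeded at 300,000 cells/mL in IMDM with 10% FBS. Cells exposed to at least 4 concentrations for 24 hours. Stained with Annexin V-FITC and 7-AAD, then run on flow cytometry (BD LSRII) 15 minutes later. Viable cells gated as Annexin V-negative/7-AAD-negative and expressed as percent of untreated control.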

The nature of series [2]: Cytotoxicity against human hematopoietic stem cells assessed as reduction of cell viability after 24 hrs by Annexin V-Fluorescein isothiocyanate and 7-aminoactinomycin D staining. The class given is cell-based.
Series [3] concerns MV4-11. In words: Cytotoxicity against human MV411 cells assessed as reduction of cell viability at 10 uM after 30 mins by Annexin V-Fluorescein isothiocyanate and 7-aminoactinomycin D staining. It is filed as functional, cell-based. In outline: (§1)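 MV4-11 cells (ATCC) seeded at 300,000 cells/mL in IMDM with 10% FBS and exposed to compound for the stated time in time-course runs. Cells stained with Annexin V-FITC plus 7-AAD and read by flow cytometry 15 minutes later. Viability is the Annexin V-negative/7-AAD-negative fraction, expressed relative to untreated control.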

For series [4], the system named is MV4-11. In words: Cytotoxicity against human MV411 cells assessed as reduction of cell viability at 5 uM after 1 to 2 hrs by Annexin V-Fluorescein isothiocyanate and 7-aminoactinomycin D staining. The class given is functional, cell-based. In short, it runs like this: as §1
Series [5] relates to MV4-11. In words: Cytotoxicity against human MV411 cells assessed as reduction of cell viability at 5 uM after 30 mins by Annexin V-Fluorescein isothiocyanate and 7-aminoactinomycin D staining. The class given is functional. In short, it runs like this: as §1
In series [6] the test system is MV4-11. In words: Cytotoxicity against human MV411 cells assessed as reduction of cell viability at 10 uM after 2 hrs by Annexin V-Fluorescein isothiocyanate and 7-aminoactinomycin D staining. It is filed as functional, cell-based. In short, it runs like this: as §1
Series [7] has as its system MV4-11. In words: Cytotoxicity against human MV411 cells assessed as reduction of cell viability at 20 uM after 2 hrs by Annexin V-Fluorescein isothiocyanate and 7-aminoactinomycin D staining. It is filed as functional, cell-based. In outline:
as §1

Series [8] has as its system MV4-11. Put plainly: Cytotoxicity against human MV411 cells assessed as reduction of cell viability at 5 uM after 24 hrs by Annexin V-Fluorescein isothiocyanate and 7-aminoactinomycin D staining. The class given is functional, cell-based. In outline:
as §1

Series [9] concerns MV4-11. Put plainly: Cytotoxicity against human MV411 cells assessed as reduction of cell viability at 10 uM after 24 hrs by Annexin V-Fluorescein isothiocyanate and 7-aminoactinomycin D staining. It is filed as functional, cell-based. In short, it runs like this: as §1
Series [10] deals with MV4-11. In words: Cytotoxicity against human MV411 cells assessed as reduction of cell viability at 20 uM after 30 mins by Annexin V-Fluorescein isothiocyanate and 7-aminoactinomycin D staining. It is filed as functional. In short, it runs like this:
as §1

Turning to `CCn1sc(=O)n(Cc2ccccc2)c1=O` [KRM-7777], the CC50 with MV4-11 [1] was 9.21 µM. Also, in series [2], the Activity entry is “Non-toxic”.
Consider `O=c1sn(CCCl)c(=O)n1Cc1ccccc1`, for which the CC50 in the series with MV4-11 [1] was determined as 2.03 µM. In [2], the Activity entry is “Non-toxic”. The outcome with MV4-11 [3] and with MV4-11 [4] was Active.
Turning to `C=CCn1sc(=O)n(Cc2ccc(CN)cc2)c1=O.Cl`, the CC50 with MV4-11 [1] stood at 6.7 µM. Moreover, the Activity entry in series [2] is listed as “Non-toxic”.
`O=c1sn(CCBr)c(=O)n1Cc1ccccc1`: the CC50 in the series with MV4-11 [1] was 3.5 µM. In addition, the results for the Activity entry (in series [2]; in the series with MV4-11 [5]) were “Non-toxic” and 50%, respectively. Moreover, the outcome with MV4-11 [6] was Active.
As for `C=CCn1sc(=O)n(Cc2ccccc2)c1=O`, the CC50 in the series with MV4-11 [1] was 9.2 µM. In addition, the outcome with MV4-11 [7] and in the series on MV4-11 [9] was Active. For the same molecule, the Activity result was “Non-toxic” in series [2] and 50% with MV4-11 [10]. In the series on MV4-11 [8], the result was inactive.
As to `Cl.NCc1cccc(Cn2c(=O)sn(CCCl)c2=O)c1`, the CC50 with MV4-11 [1] amounted to 4.4 µM. Further, the Activity result in series [2] is given as “Non-toxic”.
In the case of `Cn1sc(=O)n(Cc2ccccc2)c1=O`, the CC50 with MV4-11 [1] came out at 4.01 µM. The outcome with MV4-11 [7] was Active. The Activity result in series [2] is “Non-toxic”.
Consider `O=C([O-])c1ccc(Cn2c(=O)sn(CCCl)c2=O)cc1.[Na+]`, for which the CC50 in the series with MV4-11 [1] was more than 20 µM. Also, the Activity entry in series [2] was “Non-toxic”.
Taken in the same sequence, the figures for `CCCn1sc(=O)n(Cc2ccccc2)c1=O` were 11.6 µM and “Non-toxic”.
The matching figures for `Cl.NCc1ccc(Cn2c(=O)sn(CCCl)c2=O)cc1`: 3.01 µM and “Non-toxic”.
The matching figures for `Cl.NCc1ccc(Cn2c(=O)sn(CCBr)c2=O)cc1`: 4.51 µM and “Non-toxic”.
In the case of `CCn1sc(=O)n(Cc2ccc(CN)cc2)c1=O.Cl`, the CC50 in the series on MV4-11 [1] was determined as 15.5 µM. In addition, in series [2], the Activity entry is given as “Non-toxic”.
